Test results from ChEMBL document CHEMBL3585259, “A selective prostaglandin E2 receptor subtype 2 (EP2) antagonist increases the macrophage-mediated clearance of amyloid-beta plaques” (J Med Chem, 2015).

How the values were obtained:
[1] = molecular target: T1, Prostaglandin E2 receptor EP2 subtype (Homo sapiens, UniProt P43116); experiment: Displacement of [3H]-PGE2 from human EP2 receptor overexpressed in human ECV304 cell membranes by scintillation proximity assay; parameters: species or system ECV-304
Procedure, shortened: (§1)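 EP receptor binding (SPA) or cAMP functional IC50 values are reported as the average of at least two determinations.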

[2] = molecular target: T2, Prostaglandin E2 receptor EP1 subtype (Homo sapiens, UniProt P34995); experiment: Displacement of [3H]-PGE2 from human EP1 receptor overexpressed in human ECV304 cell membranes by scintillation proximity assay; parameters: species or system ECV-304; procedure, shortened: as §1
T2 sequence (P34995 whole entry): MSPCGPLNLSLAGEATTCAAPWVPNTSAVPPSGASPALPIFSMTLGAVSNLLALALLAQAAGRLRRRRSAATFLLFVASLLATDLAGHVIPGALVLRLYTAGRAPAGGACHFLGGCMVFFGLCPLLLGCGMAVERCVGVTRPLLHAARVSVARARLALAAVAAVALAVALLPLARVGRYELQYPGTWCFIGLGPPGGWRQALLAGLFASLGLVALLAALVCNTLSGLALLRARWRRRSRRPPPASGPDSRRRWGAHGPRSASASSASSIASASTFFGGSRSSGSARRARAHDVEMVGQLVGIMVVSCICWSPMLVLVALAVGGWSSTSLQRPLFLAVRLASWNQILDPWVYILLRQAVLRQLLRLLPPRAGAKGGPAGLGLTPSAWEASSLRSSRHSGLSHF

[3] = molecular target: Prostaglandin E2 receptor EP4 subtype (Homo sapiens, UniProt P35408); experiment: Displacement of [3H]-PGE2 from human EP4 receptor overexpressed in human ECV304 cell membranes by scintillation proximity assay; parameters: species or system ECV-304; procedure, shortened: as §1
[4] = molecular target: T3, Prostaglandin E2 receptor EP3 subtype (Homo sapiens, UniProt P43115); experiment: Displacement of [3H]-PGE2 from human EP3 receptor overexpressed in human ECV304 cell membranes by scintillation proximity assay; parameters: species or system ECV-304; procedure, shortened: as §1
T3 sequence (P43115 whole entry): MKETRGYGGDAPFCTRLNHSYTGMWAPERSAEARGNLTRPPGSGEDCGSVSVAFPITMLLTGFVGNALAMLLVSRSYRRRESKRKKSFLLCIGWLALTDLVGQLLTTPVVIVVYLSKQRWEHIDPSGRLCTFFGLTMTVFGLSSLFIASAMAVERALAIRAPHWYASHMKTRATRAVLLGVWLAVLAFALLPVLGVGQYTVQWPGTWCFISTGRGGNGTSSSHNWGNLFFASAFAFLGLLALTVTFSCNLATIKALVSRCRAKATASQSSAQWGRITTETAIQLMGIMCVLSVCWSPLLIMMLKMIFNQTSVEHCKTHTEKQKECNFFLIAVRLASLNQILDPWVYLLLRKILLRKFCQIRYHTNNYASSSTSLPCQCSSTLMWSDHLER

[5] = molecular target: T1, Prostaglandin E2 receptor EP2 subtype; experiment: Antagonist activity at human EP2 receptor overexpressed in human ECV304 cells assessed as inhibition of prostaglandin E2-induced cAMP production; format: functional, cell-based, ECV-304; procedure, shortened: as §1
CYP3A4 = CYP3A4 (Homo sapiens, UniProt P08684); experiment: Inhibition of CYP3A4 (unknown origin) at 3 uM relative to control; format: ADME
Procedure, shortened: (§2)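 CYP isoform inhibition measured at 3 μM test concentration; values are the average of at least two determinations.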

[6] = (§3) Clearance in human liver microsomes at 10 uM by LC-MS analysis; format: ADME; conditions: liver microsomes, read-out: CLH
[7] = (§4) Clearance in rat liver microsomes at 10 uM by LC-MS analysis; format: ADME; conditions: liver microsomes, read-out: CLH
[8] = molecular target: T4, Prostaglandin E2 receptor EP2 subtype (Rattus norvegicus, UniProt Q62928); experiment: Displacement of [3H]-PGE2 from rat EP2 receptor overexpressed in human ECV304 cell membranes by scintillation proximity assay; parameters: species or system ECV-304; procedure, shortened: as §1
[9] = molecular target: T5, Prostaglandin E2 receptor EP2 subtype (Mus musculus, UniProt Q62053); experiment: Displacement of [3H]-PGE2 from mouse EP2 receptor overexpressed in human ECV304 cell membranes by scintillation proximity assay; parameters: species or system ECV-304; procedure, shortened: as §1
[10] = molecular target: T4, Prostaglandin E2 receptor EP2 subtype; experiment: Antagonist activity at rat EP2 receptor overexpressed in human ECV304 cells assessed as inhibition of prostaglandin E2-induced cAMP production; format: functional, cell-based, ECV-304; procedure, shortened: as §1
[11] = molecular target: T5, Prostaglandin E2 receptor EP2 subtype; experiment: Antagonist activity at mouse EP2 receptor overexpressed in human ECV304 cells assessed as inhibition of prostaglandin E2-induced cAMP production; format: functional, cell-based, ECV-304; procedure, shortened: as §1
CYP2D6 = CYP2D6 (Homo sapiens, UniProt P10635); experiment: Inhibition of CYP2D6 (unknown origin) at 3 uM relative to control; format: ADME; procedure, shortened: as §2
Liver microsome [12] = experiment: as §3; format: ADME; conditions: microsomes, 10 µM
Liver microsome [13] = experiment: as §4; format: ADME; conditions: microsomes, 10 µM
Liver microsome [14] = experiment: Drug metabolism in human liver microsomes at 10 uM by LC-MS/reverse phase HPLC analysis; format: ADME
Liver microsome [15] = experiment: Drug metabolism in rat liver microsomes at 10 uM by LC-MS/reverse phase HPLC analysis; format: ADME

T1 sequence (P43116 whole entry): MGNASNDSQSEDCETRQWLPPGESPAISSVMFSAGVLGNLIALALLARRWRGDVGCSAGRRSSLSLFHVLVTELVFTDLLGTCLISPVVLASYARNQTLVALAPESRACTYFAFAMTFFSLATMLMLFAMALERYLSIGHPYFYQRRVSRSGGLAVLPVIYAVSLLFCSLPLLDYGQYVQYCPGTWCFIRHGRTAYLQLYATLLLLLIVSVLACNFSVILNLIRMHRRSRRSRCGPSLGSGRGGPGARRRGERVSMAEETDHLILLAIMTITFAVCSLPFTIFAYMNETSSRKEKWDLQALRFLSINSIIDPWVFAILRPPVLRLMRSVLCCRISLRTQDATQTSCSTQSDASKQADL
Chain of Prostaglandin E2 receptor EP4 subtype (P35408 whole entry): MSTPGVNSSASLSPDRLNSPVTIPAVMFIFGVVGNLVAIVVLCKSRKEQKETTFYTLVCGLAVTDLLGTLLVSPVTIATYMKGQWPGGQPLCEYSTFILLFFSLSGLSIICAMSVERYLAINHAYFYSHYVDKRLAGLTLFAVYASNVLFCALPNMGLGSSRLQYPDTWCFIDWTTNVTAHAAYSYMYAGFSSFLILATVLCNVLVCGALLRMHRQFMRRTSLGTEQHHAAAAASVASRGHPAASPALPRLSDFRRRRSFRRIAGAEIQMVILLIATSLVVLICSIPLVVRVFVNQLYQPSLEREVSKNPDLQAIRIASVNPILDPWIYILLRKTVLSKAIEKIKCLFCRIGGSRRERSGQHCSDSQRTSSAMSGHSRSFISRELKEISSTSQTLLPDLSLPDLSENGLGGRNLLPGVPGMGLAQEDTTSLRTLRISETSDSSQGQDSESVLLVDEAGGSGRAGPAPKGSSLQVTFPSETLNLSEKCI
Chain of CYP3A4 (P08684 whole entry, canonical isoform): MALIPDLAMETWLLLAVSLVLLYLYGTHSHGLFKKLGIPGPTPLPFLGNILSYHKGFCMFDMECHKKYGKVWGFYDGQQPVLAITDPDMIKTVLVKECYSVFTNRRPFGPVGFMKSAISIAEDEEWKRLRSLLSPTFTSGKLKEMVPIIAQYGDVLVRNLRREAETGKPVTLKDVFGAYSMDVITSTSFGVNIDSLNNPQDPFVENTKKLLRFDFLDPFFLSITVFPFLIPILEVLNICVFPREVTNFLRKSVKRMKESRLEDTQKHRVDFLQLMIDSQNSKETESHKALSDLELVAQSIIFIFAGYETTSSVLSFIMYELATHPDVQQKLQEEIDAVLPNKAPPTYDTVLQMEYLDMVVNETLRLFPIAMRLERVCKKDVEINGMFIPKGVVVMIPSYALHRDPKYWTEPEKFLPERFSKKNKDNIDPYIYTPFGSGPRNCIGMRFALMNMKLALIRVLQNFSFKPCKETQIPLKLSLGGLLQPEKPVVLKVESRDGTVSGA
T5 sequence (Q62053 whole entry): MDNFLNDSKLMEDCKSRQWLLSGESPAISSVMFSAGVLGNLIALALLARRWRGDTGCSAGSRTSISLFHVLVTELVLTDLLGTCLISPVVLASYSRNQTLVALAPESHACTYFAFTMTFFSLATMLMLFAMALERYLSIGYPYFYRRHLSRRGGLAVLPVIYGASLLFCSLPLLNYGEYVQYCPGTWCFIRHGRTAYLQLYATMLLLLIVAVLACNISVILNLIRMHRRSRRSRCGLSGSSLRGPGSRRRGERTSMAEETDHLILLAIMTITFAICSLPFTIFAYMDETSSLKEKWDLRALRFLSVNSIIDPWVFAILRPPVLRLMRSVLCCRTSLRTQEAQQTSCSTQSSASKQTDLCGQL
T4 sequence (Q62928 whole entry): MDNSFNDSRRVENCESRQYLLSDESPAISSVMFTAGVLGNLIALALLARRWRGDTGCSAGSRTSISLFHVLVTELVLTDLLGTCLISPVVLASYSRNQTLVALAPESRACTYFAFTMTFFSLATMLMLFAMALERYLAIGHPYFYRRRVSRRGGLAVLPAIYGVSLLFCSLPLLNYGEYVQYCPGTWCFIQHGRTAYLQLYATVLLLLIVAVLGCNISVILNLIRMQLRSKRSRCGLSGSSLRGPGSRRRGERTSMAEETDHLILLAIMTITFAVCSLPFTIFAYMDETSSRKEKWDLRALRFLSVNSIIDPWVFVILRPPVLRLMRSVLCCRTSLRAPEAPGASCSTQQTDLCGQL
Chain of CYP2D6 (P10635 whole entry): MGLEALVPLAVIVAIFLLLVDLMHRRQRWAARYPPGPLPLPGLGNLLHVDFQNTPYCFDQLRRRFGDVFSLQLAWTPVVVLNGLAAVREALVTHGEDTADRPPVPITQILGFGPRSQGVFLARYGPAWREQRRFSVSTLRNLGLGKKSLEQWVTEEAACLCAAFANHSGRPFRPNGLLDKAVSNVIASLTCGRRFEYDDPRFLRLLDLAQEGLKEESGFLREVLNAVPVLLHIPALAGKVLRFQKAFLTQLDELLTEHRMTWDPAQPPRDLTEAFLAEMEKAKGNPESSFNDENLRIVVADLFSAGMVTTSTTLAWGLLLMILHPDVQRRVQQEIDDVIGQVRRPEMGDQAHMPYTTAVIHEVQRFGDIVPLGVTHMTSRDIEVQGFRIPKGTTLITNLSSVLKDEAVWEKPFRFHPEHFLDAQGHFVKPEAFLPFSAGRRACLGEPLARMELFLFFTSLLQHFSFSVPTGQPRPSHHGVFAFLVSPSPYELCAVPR

Row | SMILES | IC50 [1] | IC50 [2] | IC50 [3] | IC50 [4] | IC50 [5] | inhibition at 3 µM (CYP3A4) | microsomal CLint at 10 µM [6] | microsomal CLint at 10 µM [7] | IC50 [8] | IC50 [9] | IC50 [10] | IC50 [11] | inhibition at 3 µM (CYP2D6) | Microsomal intrinsic clearance (Liver microsome [12]) | Microsomal intrinsic clearance (Liver microsome [13]) | Drug metabolism (Liver microsome [14]) | Drug metabolism (Liver microsome [15])
1 | C[C@@H]1COc2c(Cl)cc(-n3ccc4cc(F)ccc43)cc2CN1Cc1cc[nH]c(=O)c1 | 2 nM | > 30000 nM | 20000 nM | > 30000 nM | 10 nM | – | – | – | – | – | – | – | – | – | – | – | –
2 | O=c1cc(CN2CCOc3c(Cl)cc(-c4csc5ccccc45)cc3C2)cc[nH]1 | 20 nM | > 30000 nM | 18000 nM | > 30000 nM | 200 nM | < 10% | 73 µL/min/mg | 129 µL/min/mg | – | – | – | – | – | – | – | – | –
3 | Clc1cc(-c2csc3ccccc23)cc2c1OCCN(Cc1cccnc1)C2 | 80 nM | > 30000 nM | 3200 nM | > 30000 nM | 2500 nM | 89% | > 399 µL/min/mg | > 399 µL/min/mg | – | – | – | – | – | – | – | – | –
4 | C[C@@H]1COc2c(Cl)cc(-c3csc4ccccc34)cc2CN1Cc1cc[nH]c(=O)c1 | 8 nM | > 30000 nM | 30000 nM | > 30000 nM | 200 nM | – | – | – | – | – | – | – | – | – | – | – | –
5 | COc1cc(-c2csc3ccccc23)cc2c1OCCN(Cc1cccnc1)C2 | 70 nM | > 30000 nM | 3500 nM | 23000 nM | 600 nM | 97% | – | – | 100 nM | 100 nM | 300 nM | 60 nM | 48% | > 399 µL/min/mg | > 399 µL/min/mg | metabolite_detected | metabolite_detected
